Experimental data from different studies.
Target: RAC-alpha serine/threonine-protein kinase (AKT1, Homo sapiens, UniProt P31749)

| Structure (SMILES) | observed | method | concentration | remaining binding [%] |
| --- | --- | --- | --- | --- |
| FC(F)(F)c1ccc2c(c1)nc(-c1cccnc1)n2C1CC1 | cell-free assay | competition with immobilised ligand | 1 µM | 100 |
| COc1cnc(Nc2cccc(S(N)(=O)=O)c2)nc1N1CCN(c2ccccc2)CC1 | binding | competition with immobilised ligand | 1 µM | 100 |
| c1cncc(-c2cccc(Nc3nccc(NC4CCCCC4)n3)c2)c1 | binding | competition with immobilised ligand | 10 µM | 71 |
| Nc1ncc2c(n1)-c1c([nH]c3ccc(C#CC4CC4)cc13)CCCC2 | binding | competition with immobilised ligand | 1 µM | 95 |
| Cc1cnn2ncc(-c3ccnc(N(C)C)n3)c2c1 | binding |  | 1 µM | 94 |
| Cc1nc(N2CC[C@@H](O)C2)ncc1-c1cc(C(F)(F)F)cc2[nH]ncc12 | binding | competition with immobilised ligand | 1 µM | 100 |
| N#Cc1ccccc1CSc1nnc2c(n1)[nH]c1ccccc12 | binding | competition with immobilised ligand | 10 µM | 85 |
| O=C(c1ccc(Nc2ncc(Cl)c(-c3cc4ccccc4s3)n2)cc1)N1CCC(N2CCCC2)CC1 | binding | competition with immobilised ligand | 1 µM | 100 |
| C[C@@H]1CN(c2ccc3ncc(-c4ccc5[nH]nc(C6CC6)c5c4)n3n2)C[C@H](C)O1 | binding | competition with immobilised ligand | 0.5 µM | 100 |
| CC1CCCN1c1nccc(-c2cnn3ncccc23)n1 (centres unmarked) | binding |  | 1 µM | 100 |
| C[C@H](c1ccc(F)cc1)N(Cc1cccc(C(=O)O)c1)C(=O)c1cnc2ccccc2c1 | cell-free assay | competition with immobilised ligand | 1 µM | 100 |
| N[C@@H]1CCN(c2nccc(-c3cnn4ncccc34)n2)C1 | binding |  | 1 µM | 100 |
| Cc1cnc(Nc2ccc(C(=O)N3CCC(N4CCCC4)CC3)cc2)nc1-c1cc2ccccc2s1 | binding | competition with immobilised ligand | 1 µM | 100 |
| F[C@@H]1CCN(c2nccc(-c3cnn4ncccc34)n2)C1 | binding |  | 1 µM | 100 |
| CN1CCN(c2cnc3c(C4CCN(C(=O)c5ccc(OC(F)(F)F)cc5N)CC4)ncnc3c2)CC1 | cell-free assay | competition with immobilised ligand | 1 µM | 100 |
| c1cnn2ncc(-c3ccnc(N4CCC45COC5)n3)c2c1 | binding |  | 1 µM | 95 |
| Cc1c(C(=O)O)cc(-c2ccc(C3CCNCC3)cc2)c2ccc(-c3ccc(C(F)(F)F)cc3)cc12 | binding | competition with immobilised ligand | 1 µM | 100 |
